Calls of active or inactive are those of the source. The calls are words filed in the database; no cut-off is given here.
Key:
[1] = Volume of distribution at steady state in female Sprague-Dawley rat at 0.5 mg/kg, iv measured for 36 hrs by LC-MS/MS analysis; assay type: ADME, organism-based; conditions: in vivo
How it was run: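 Sprague-Dawley rats (200–220 g), three males and three females per route group. Dosed 5 mg/kg orally or 0.5 mg/kg IV as a solution in DMSO/T-80/H2O (1:5:94 by volume). Heparinized blood was drawn from 5 min to 36 h after IV and 1–36 h after oral dosing. Plasma was protein-precipitated with methanol (2% HCl) plus carbamazepine internal standard and assayed by LC-MS/MS. Parameters were taken from concentration-time data; n = 3 per sex, mean ± SD.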

[2] = MRT(0 to t) in female Sprague-Dawley rat at 5 mg/kg, po measured for 36 hrs by LC-MS/MS analysis; assay type: ADME, organism-based; conditions: in vivo
[3] = Cmax in male Sprague-Dawley rat at 5 mg/kg, po measured for 36 hrs by LC-MS/MS analysis; assay type: ADME, organism-based; design: route oral, time 36 hrs, dose 5 mg/kg; conditions: in vivo
[4] = Half life in male/female Sprague-Dawley rat at 5 mg/kg, po measured for 36 hrs by LC-MS/MS analysis; assay type: ADME, organism-based; conditions: both, in vivo
MDA-MB-231 [5] = assay: Induction of apoptosis in human MDA-MB-231 cells assessed as PARP cleavage at 0.5 uM measured after 6 hrs by western blot assay relative to Di(1H-indol-3-yl)(4-(trifluoromethyl)phenyl)methylium methanesulfonate; assay type: functional
How it was run: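 MDA-MB-231 in DMEM with 10% FBS, 0.5 µM for 6 h, then PARP western blot with 1:1000 primary antibodies and ECL. Cleaved PARP/PARP band intensity ratio expressed relative to the reference methylium methanesulfonate, whose ratio was set to 1. Mean ± SD, n = 3.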

SW-620 = assay: Induction of apoptosis in human SW-620 cells assessed as PARP cleavage at 0.5 uM measured after 6 hrs by western blot assay; assay type: functional, cell-based
How it was run: (§1)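 Cells exposed to 0.5 µM for 6 h. Lysates resolved by SDS-PAGE and blotted to PVDF, blocked in 5% milk/TBST, probed with primary antibodies at 1:1000, ECL detection. Apoptosis scored as the densitometric ratio of cleaved PARP band to intact PARP band; mean ± SD, n = 3.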

[6] = target: T1, Nuclear receptor subfamily 4immunitygroup A member 1 (Homo sapiens, UniProt P22736); assay: Modulation of GFP-Nur77 (unknown origin) transfected in human HEK293T cells co-transfected with Flag-tagged Bcl2 assessed as interaction of Nur77 with Bcl2 in mitochondria at 0.5 uM measured after 2 hrs by confocal microscopy; conditions: filed as modulator
How it was run: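 HEK293T cells were lipofectamine-cotransfected with Flag-Bcl-2 and GFP-Nur77 or GFP-Nur77-LBD, then given 0.5 μM compound for 2 h. Cells were fixed in 4% paraformaldehyde, permeabilised with 0.1% Triton X-100, blocked in 1% BSA and stained with anti-Flag plus DAPI. Mitochondrial colocalisation with Bcl-2 was read by confocal microscopy.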

MDA-MB-231 [7] = assay: Induction of apoptosis in human MDA-MB-231 cells assessed as PARP cleavage at 0.5 uM measured after 6 hrs by western blot assay; assay type: functional, cell-based; how it was run: as §1
[8] = target: T1, Nuclear receptor subfamily 4immunitygroup A member 1; assay: Modulation of Myc-Nur77-LBD (unknown origin) transfected in human HEK293T cells assessed as induction of Myc-Nur77 mitochondrial targeting by measuring increase in Myc-Nur77 accumulation in mitochondria at 0.5 uM measured after 2 hrs by Mito-tracker dye based confocal microscopy method; conditions: filed as modulator
How it was run: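 HEK293T cells transfected with Myc-Nur77-LBD were given 0.5 μM compound for 2 h, stained with Mito-Tracker and immunostained. Nur77 mitochondrial localisation was visualised by confocal microscopy.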

MEF = assay: Induction of apoptosis in wild type mouse MEF cells assessed as PARP cleavage at 0.5 uM measured after 6 hrs by western blot assay; assay type: functional, cell-based
How it was run: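 Wild-type, Nur77−/− or Bcl-2−/− mouse embryonic fibroblasts grown in DMEM with 10% FBS and treated with 0.5 µM for 6 h. PARP cleavage detected by western blot, primary antibodies at 1:1000, ECL.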

T1 sequence (P22736 whole entry, the tested form may be a part): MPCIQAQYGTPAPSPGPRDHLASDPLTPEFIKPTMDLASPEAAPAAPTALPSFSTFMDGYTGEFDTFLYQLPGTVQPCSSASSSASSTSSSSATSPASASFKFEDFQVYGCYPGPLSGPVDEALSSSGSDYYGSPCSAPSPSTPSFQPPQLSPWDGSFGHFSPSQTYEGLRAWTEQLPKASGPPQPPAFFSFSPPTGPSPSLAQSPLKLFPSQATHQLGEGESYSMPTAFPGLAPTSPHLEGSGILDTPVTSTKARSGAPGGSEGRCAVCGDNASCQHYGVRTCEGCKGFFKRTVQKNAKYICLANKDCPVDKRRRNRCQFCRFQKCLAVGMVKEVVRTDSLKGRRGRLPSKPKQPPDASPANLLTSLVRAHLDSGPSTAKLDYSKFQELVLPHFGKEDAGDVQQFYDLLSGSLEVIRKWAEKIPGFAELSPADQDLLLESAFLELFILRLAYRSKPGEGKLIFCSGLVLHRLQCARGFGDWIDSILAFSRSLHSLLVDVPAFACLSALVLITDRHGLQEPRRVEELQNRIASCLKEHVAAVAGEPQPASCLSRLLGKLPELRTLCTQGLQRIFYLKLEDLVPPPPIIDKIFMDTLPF

CS(=O)(=O)[O-].FC(F)(F)c1ccc([C+](c2c[nH]c3ccccc23)c2c[nH]c3ccccc23)cc1
Vdss [1]: 2.38 L/kg | MRT last at 36 h [2]: 14.5 h | Cmax [3]: 143 ng/mL

CS(=O)(=O)[O-].Cn1cc([C+](c2ccc(C(F)(F)F)cc2)c2c[nH]c3ccccc23)c2ccccc21
half-life [4]: 4.49 h | fold change (FC) (MDA-MB-231 [5]): 8.93 | Activity (SW-620): Active | Activity [6]: Active | Activity (MDA-MB-231 [7]): Active | Activity [8]: Active | Activity (MEF): Active

— ChEMBL document CHEMBL4819003, “Optimization of novel oxidative DIMs as Nur77 modulators of the Nur77-Bcl-2 apoptotic pathway” (Eur J Med Chem, 2021)
